# An excerpt weighted towards active compounds, which were near 4.3% of everything screened.
# MC4R barr agon: MC4R agonists recruiting beta-arrestin, primary screen, cell-based, luminescence, agonist arm of biased-ligand search; AID 540308, 2011; 360,000 tested, 0.98% active; U2OS MC4R beta-arrestin complementation; percent of melanotan II response, DMSO zero; activation, % at 8.9 µM; Melanocortin receptor 4 (Homo sapiens), P32245;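 active = activation above a per-plate cutoff, the mean activation of sample wells on that plate plus 3 SD, cut at about 8% in these data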
# TAAR1 ag: human TAAR1 agonists, primary screen, Fluo-8 calcium fluorescence, CHO RD-HGA16 cells; 360,000 tested, 0.99% active; activation, % at 3 µM; vehicle wells 0%, saturating PEA agonist 100%;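 active = activation above the mean activation of all test compounds in the run plus 3 SD, cut at about 38% in these data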
#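 Test system: RD-HGA16 (CHO) cells co-expressing Gα16 and hTAAR1 / Benchmarks: DMSO vehicle as 0%, PEA at EC100 as 100% / Repeats: no replicates (n 1) / Measure: % activation from peak over basal fluorescence ratio, DMSO-to-PEA scaled / Timing: 17-24 h plating, Fluo-8 75 min 37 °C, 30 min RT / Technique: kinetic Fluo-8 calcium fluorescence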
# TAAR1 antagonist: human TAAR1 antagonists, primary screen, Fluo-8 calcium fluorescence, CHO RD-HGA16 cells; Trace amine-associated receptor 1 (Homo sapiens), Q96RJ0; AID 624466, 2012; antagonist; inhibition, % at 3 µM; 360,000 tested, 1.5% active;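 active = inhibition above a per-plate cutoff, the mean inhibition of test compounds on that plate plus 3 SD, cut at about 49% in these data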;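 note: 0% = DMSO plus EC80 beta-PEA response and 100% = DMSO alone without agonist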
#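 Test system: RD-HGA16 CHO cells with stable hTAAR1 and Gα16 / Probe or stimulus: EC80 β-phenethylamine stimulus / Times: seeding 17-24 h prior, 75-min 37 °C, 30-min RT dye loading / Detection: Fluo-8 calcium-sensitive fluorescence / Read-out basis: % inhibition scaled between DMSO and EC80 PEA controls / Repeats: singlicate, one well per test compound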
# HTR2A ag: mouse Htr2a agonists via beta-arrestin recruitment, primary screen, cell-based, luminescence. 360,000 tested, 0.66% active. 5-hydroxytryptamine receptor 2A (Mus musculus), P35363. activation, % at 7.6 µM. CHO-K1 mHTR2A beta-arrestin complementation; percent of 30 µM serotonin response. AID 624169, 2012;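 active = activation above a run cutoff, the mean activation of all tested compounds plus 3 SD, cut at about 14% in these data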;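 note: 0% = plate median of compound wells and 100% = 30 µM serotonin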
# MC4R antag cAMP: MC4R antagonists of cAMP signaling, primary screen, cell-based, TR-FRET, antagonist arm of biased-ligand search; inhibition, % at 6.5 µM; 360,000 tested, 0.48% active; AID 540295, 2011; Melanocortin receptor 4 (Homo sapiens), P32245; MC4R-expressing cells, MTII-stimulated cAMP, LANCE TR-FRET;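 active = inhibition above its plate's cutoff, the mean of tested wells on that plate plus 3 SD, cut at about 29% in these data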;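 note: 0% = Melanotan II alone and 100% = Melanotan II plus saturating MCL0020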
#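 Material: human MC4R-expressing U2OS cells. Probe or stimulus: Melanotan II challenge. Dosing: 6.5 µM single dose. Times: 30-min compound, 1-h challenge, 1-h detection, room temperature. Technique: TR-FRET with Eu-cAMP and labeled anti-cAMP, 671 nm. Replication: singlicate.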
# B2AR ag: beta2AR agonists driving receptor internalization, primary screen, cell-based, FAP fluorogen, flow cytometry; response, % (test concentration not listed); Am2.2-beta2AR cells; Beta-2 adrenergic receptor (Homo sapiens), P07550; 340,000 tested, 0.43% active;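 active = response above a set limit, near 3 SD of response in nonfluorescent compounds, cut at about 42% in these data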
# MC4R barr ag: MC4R beta-arrestin agonists, retest, confirmation, cell-based, luminescence, U2OS | U2OS MC4R beta-arrestin recruitment; scaled DMSO 0%, Melanotan II 100% | 2,400 tested, 31% active | activation, % at 8.9 µM | shares compounds with MC4R barr agon;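 active = mean activation across replicates above the hit cutoff set in the earlier primary screen, cut at about 8% in these data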
# MOR DOR agonist: agonists of MOR-DOR heterodimerization, counter-screen for MC4R biased agonist project, cell-based, luminescence; shares compounds with MC4R barr agon; U2OS PathHunter beta-arrestin, beta-gal luminescence; percent of deltorphin B response, DMSO zero; activation, % at 9.2 µM; 2,400 tested, 5.8% active;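 active = mean activation across replicates exceeds the hit threshold derived in the earlier primary screen, cut at about 18% in these data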;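 note: 100% = deltorphin B at 0.9 µM final and 0% = DMSO alone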
# Target sequence (P35372 whole entry, looked up): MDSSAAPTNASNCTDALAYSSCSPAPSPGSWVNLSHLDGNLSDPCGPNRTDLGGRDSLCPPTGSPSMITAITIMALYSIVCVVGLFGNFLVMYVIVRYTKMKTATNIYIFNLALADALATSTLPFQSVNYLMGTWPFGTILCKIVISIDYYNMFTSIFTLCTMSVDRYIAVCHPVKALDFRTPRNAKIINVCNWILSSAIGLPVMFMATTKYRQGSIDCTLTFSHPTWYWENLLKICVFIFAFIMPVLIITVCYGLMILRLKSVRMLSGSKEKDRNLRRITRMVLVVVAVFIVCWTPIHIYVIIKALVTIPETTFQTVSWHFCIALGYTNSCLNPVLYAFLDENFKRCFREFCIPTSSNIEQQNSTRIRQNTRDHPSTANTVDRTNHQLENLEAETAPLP
# Target sequence (P41143 whole entry, looked up): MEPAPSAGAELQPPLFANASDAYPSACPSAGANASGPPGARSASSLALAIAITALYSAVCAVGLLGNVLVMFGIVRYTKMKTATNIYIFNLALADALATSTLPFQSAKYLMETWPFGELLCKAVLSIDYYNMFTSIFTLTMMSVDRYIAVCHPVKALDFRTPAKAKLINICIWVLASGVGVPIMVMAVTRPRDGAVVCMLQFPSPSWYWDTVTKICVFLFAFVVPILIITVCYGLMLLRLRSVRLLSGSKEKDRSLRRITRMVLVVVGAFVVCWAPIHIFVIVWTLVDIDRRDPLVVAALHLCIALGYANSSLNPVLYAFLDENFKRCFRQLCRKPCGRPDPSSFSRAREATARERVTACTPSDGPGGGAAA
# * = called active by the depositor; / = no result given.
SMILES,MC4R barr agon,TAAR1 ag,TAAR1 antagonist,HTR2A ag,MC4R antag cAMP,B2AR ag,MC4R barr ag,MOR DOR agonist
Cc1ccc(C)c(OCCn2cc(/C=C(\C#N)C(=O)NCc3ccco3)c3ccccc32)c1,11*,8,4,4,19,-9,12*,9
COc1cc(-c2cc(-c3ccccc3)nc(SCC(=O)Nc3nccs3)c2C#N)cc(OC)c1OC,11*,4,16,3,-12,7,5,3
O=S(=O)(NCCCCNS(=O)(=O)c1ccc(F)cc1)c1ccc(F)cc1,0,3,-10,-4,7,-3,/,/
O=c1c2ccccc2nc(SCc2nc3ccccc3s2)n1Cc1ccco1,11*,4,0,5,21,-4,-2,5
O=C(CCCCC(=O)OCC1CCCO1)OCC1CCCO1 (centres undefined),-2,3,-24,-4,-3,-1,/,/
O=C1c2ccccc2C(=O)c2c(Nc3ccc(CCO)cc3)ccc(O)c21,19*,2,10,-5,12,18,6,6
COc1ccc(Cc2nnc(NC(=O)Nc3ccccc3F)s2)cc1OC,14*,2,0,2,-2,-5,4,6
Cc1nnc(-c2cccc(Br)c2)c2cn(-c3ccccc3)nc12,-2,9,20,5,21,-9,/,/
CC[C@@H](C)[C@H](CN[C@H](CNC)C(C)C)NC[C@@H](C)c1ccc(CC(C)C)cc1,45*,14,17,-8,-1,27,16*,8
CNC12CCc3cc(OC)c(OC)c(c31)-c1cc3c(cc1C2)OCO3 (centres undefined),/,-2,-24,/,/,/,/,/
Cc1ccc(-n2nc3c4c(cccc4c2=O)-c2ccccc2-3)cc1,21*,16,-15,-6,8,0,10*,6
COc1cccc(C(=O)Nc2nnc(-c3ccccc3)s2)c1,13*,3,-10,3,-4,7,2,1
Cc1cc(/C=N/n2cnnc2)c(C)n1-c1ccc(OCc2ccc(Cl)cc2Cl)cc1,14*,/,/,3,-17,18,5,5
CCOc1cc(/C=N/NC(=O)c2ccncc2)ccc1OC(=O)c1ccco1,1,1,-23,4,4,-1,/,/
CCN1CCN(Cc2ccc(NC(=O)c3cc(NC(=O)C(=O)c4c[nH]c5ccccc45)cc(OC)c3)cc2C(F)(F)F)CC1,24*,11,48,-8,3,18,22*,9
Cc1ccc(CN2CCSCC2)cc1,1,-1,-1,-4,-1,1,/,/
FC(F)(F)c1cc(-c2cccs2)nc2cc(-c3cccs3)nn12,25*,0,-16,3,1,-7,2,4
COc1ccc(C(=O)NC2CCSc3ccccc32)cc1 (centres undefined),0,-2,-4,-1,-2,-5,/,/
CCOC(=O)c1c(C)[nH]c(C(=O)COC(=O)c2cc(C)oc2C)c1C,19*,0,4,3,-9,0,9.9*,5
O=C(CNC(=S)NC(=O)c1cccc([N+](=O)[O-])c1)c1ccccc1,11*,-2,-5,-3,5,-1,-1,2
O=C1NC[C@@H](Cc2cccc3ccccc23)N(CCc2cc(C(F)(F)F)cc(C(F)(F)F)c2)C1=O,11*,15,8,2,-1,1,9.8*,3
Cc1nnnn1/C(=C\c1ccccc1)C(=O)OCC(=O)Nc1ccc(Cl)cc1F,37*,0,2,5,-26,6,24*,4
CCOC(=O)c1cn(CC(=O)Nc2cccc(Cl)c2C)nn1,-1,10,4,-2,-5,4,/,/
Cc1ccc(NC(=O)c2ncn(CC(=O)N[C@H](C)c3cccc4ccccc34)n2)cc1C,0,3,-2,-6,-9,3,/,/
CCCCNC(=O)c1ccc2nc(CC)c(N(CC)CCOC)n2c1,0,2,-10,0,1,/,/,/
SMILES,MC4R barr agon,TAAR1 ag,TAAR1 antagonist,HTR2A ag,MC4R antag cAMP,B2AR ag,MC4R barr ag,MOR DOR agonist
O=C(Nc1ccc2c(c1)OCO2)c1cc(-c2ccccc2Cl)on1,32*,4,24,0,-5,1,2,4
COCCCNC(=O)c1c(N)n(/N=C/c2cccnc2)c2nc3ccccc3nc12,10*,8,9,2,3,0,5,5
CC(=O)c1c(C)[nH]c(C(=O)OCC(=O)Nc2ccc([N+](=O)[O-])cc2Cl)c1C,28*,8,16,3,8,-15,2,16
Cc1ccc(C)c(NS(=O)(=O)c2cc(C(=O)NCc3ccccn3)ccc2C)c1,1,8,-10,7,-2,6,/,/
COc1ccc(-c2ccc(/C=C3/C(=N)N4C(C)=CSC4=NC3=O)o2)c([N+](=O)[O-])c1,61*,11,41,-6,8,8,-2,3
O=C(CSc1ccc2c(c1)OCCO2)Nc1ccc2c(c1)OCO2,0,/,/,2,3,-1,/,/
O=c1/c(=C/c2ccc(O)c([N+](=O)[O-])c2)sc2nc3ccccc3n12,1,4,10,0,2,-47,/,/
Cc1c(CC(=O)N[C@H](C(=O)O)C(C)C)c(=O)oc2cc3c(cc12)CCC(C)(C)O3,-2,3,-18,-2,13,0,/,/
Cn1c(=O)c2c(-c3ccccc3)n(-c3cc([N+](=O)[O-])ccc3O)cc2n(C)c1=O,-2,9,1,5,10,/,/,/
NC(c1csc(Nc2cnccn2)n1)C1CCCCC1 (centres undefined),1,6,-13,1,4,/,/,/
O=[N+]([O-])c1cccc(-c2csc(N/N=C/c3cccc(O)c3)n2)c1,11*,4,35,-2,-1,17,9.8*,9

# Bioassay records from PubChem.
